Experiment: Toxicity liver stage against HepG2, at 10uM
Format: cell-based
Parameters: test concentration 10 uM, cell line HepG2-A16-CD81EGFP
Details: human, HepG2-A16-CD81EGFP cells; read-out: INHIBITION
Outline: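 Uninfected HepG2-A16-CD81EGFP cells, 3 × 10^3 per well, 1536-well, plated on prespotted compound at 10 μM final, parasite-free screening media added to match infected plates; puromycin 10 μM positive, DMSO 0.5% negative; run in parallel with 48 h PbLuc assay at 37 °C, 5% CO2; viability by CellTiter-Glo luminescence, normalized to controls.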

Compound	cytotoxicity at 10 µM [%]
O=C(c1ccccc1)N(CC1CC1)c1cccnc1	7.27
CC(C)Cc1nc(NC(=O)c2cc(-c3cccnc3)n[nH]2)n[nH]1	2.34
CCS(=O)(=O)NCC1CCN(c2cnccn2)CC1	10.3
Cc1ccc2c(n1)N(Cc1cccnc1)CCN(C(=O)C1CC=CC1)C2	8.07
CN(Cc1cccnc1)[C@@H]1CN(c2ncc(F)cn2)[C@@H]2CCCO[C@H]12	0.559
Cc1cnc(N2C(=O)CSC2c2ccc(N(C)C)cc2)s1 (stereo unspecified)	6.07
Cc1nn2c(=O)/c(=C\c3cccs3)sc2nc1=O	7.19
CC(C)(CO)NCc1nn(Cc2ccccc2)nc1-c1ccccc1	-6.69
NC(=O)c1c(-c2ccc(Cl)cc2)csc1NC(=O)CCC(=O)O	13.8
Clc1ccc(-n2nnnc2C2(NCc3ccco3)CCCCC2)cc1	15.7
CCOCCCNC(=O)c1cc(C)nc(N2CCCCC2)n1	8.52
COCc1cccc(S(=O)(=O)N2CCSCC2)c1	8.19
CCC(=O)Nc1nnc(CCOc2ccc(OC)cc2)s1	6.31
Cc1cc(C)n(CCC(=O)N2CCC(c3nc(C(C)C)no3)CC2)n1	-16.1
CNc1cnc(CC2COCCN(CCOc3ccccc3)C2)cn1 (stereo unspecified)	-0.257
CSCC[C@@H]1CN2CCC[C@H]2CN1Cc1coc2ccc(C)cc2c1=O	2.89
CN(CC1(O)CCCN(c2ccccn2)C1)C(=O)CCc1cccs1 (stereo unspecified)	-26.9
Cc1cc2cc(C(=O)N[C@@H]3CC[C@@H](N4CCNC(=O)C4)[C@@H]3O)ccc2o1	-5
CN(C)C(=O)CN1CCCCC1c1nc(N)ncc1-c1cccc(F)c1 (stereo unspecified)	-3.68
CS(=O)(=O)N1Cc2ccccc2CC2(CCN(Cc3ccccn3)C2)C1 (stereo unspecified)	4.51
CN1CCC2(Cc3ccccc3CN(C(=O)CCN)C2)C1 (stereo unspecified)	0.17
CCOc1nnc(CN(CC)CC(=O)NC(C)C)s1	3.88
O=S(=O)(CCCn1cncn1)Cc1ccc(F)cc1Cl	7.49

Compound	cytotoxicity at 10 µM [%]
CCCC(=O)N(C)Cc1cccc(OC(C)C)c1	-4.24
CCOCCOC(C)C(=O)Nc1ccnn1-c1ccccc1C (stereo unspecified)	-0.308
CCNC(=O)NC1CCC(Oc2ccccc2C#N)CC1 (stereo unspecified)	-9.08
CCc1nc(NS(=O)(=O)c2cccc(F)c2C)no1	5.18
Cn1cc(C(=O)Nc2cccc(-c3ccc4c(c3)CCO4)n2)ccc1=O	3.72
CN(C1CCCCC1)S(=O)(=O)N1CCN(Cc2ccco2)CC1	-81.7
c1ncn(Cc2ccc(CNCc3ccc4c(c3)OCCO4)cc2)n1	-1.66
CCCSCC(=O)NCc1cccc(CN(C)CC)c1	-0.823
O=C(CCn1cnc2ccccc21)N1CCN2CCCCC2C1 (stereo unspecified)	-4.34
COc1cccc(CNC(=O)C(C)N2CC(n3nc(C)cc3C)C2)c1 (stereo unspecified)	0.868
O=C(Nc1ccccc1)C1CCCN(C(=O)Cn2cncn2)C1 (stereo unspecified)	16.3
NCC(CO)Cc1ccc(C(F)(F)F)cc1 (stereo unspecified)	4.42
O=C(NCCCC(=O)N1Cc2ccccc2C1)NCc1nccs1	-1.37
COc1ccc(CC(=O)NCCn2nc3ccccn3c2=O)cc1	-8.61
CCOc1ccc(NC(=O)N2CCNC(=O)C2)c(C(F)(F)F)c1	7.09
CN(Cc1ccc(F)cc1C#N)CC(F)(F)F	4.28
Cc1n[nH]cc1CNC1(c2ccc(F)cc2)CCCC1	9.56
COc1cc(CN(C)C(=O)Nc2cc(C)on2)ccc1SC	-10.7
CNC(=O)c1cnc(/C=C/c2ccc(OC)c(O)c2)s1	-11.1
CCCn1nc2c(cc1=O)CN(Cc1cc(C)on1)CC2	-13.9
CNC(=O)NCC1CCC2(CCN(C(=O)c3ccccc3)CC2)CO1 (stereo unspecified)	-97.2
O=C([C@@H]1CCCO1)N1CCN(Cc2ccncc2)c2ncccc2C1	-95.7
Cc1nc(-c2nc(C(=O)N(C)C)c3ccccn23)cn1C(C)C	-121

Compound	cytotoxicity at 10 µM [%]
O=C(c1cccs1)N1CC[C@@H]2[C@H]1CCC(=O)N2c1ccccc1	-97.5
CCc1ncc(C(=O)N2CCCOC(Cn3cccn3)C2)cn1 (stereo unspecified)	-0.95
COc1cccc2ccc(CN3CCN(c4ncccn4)CC3)nc12	-2.13
CC(C)c1cc(C(=O)N2CCCC3(CCNC3)C2)no1 (stereo unspecified)	5.28
COCCN1CCC(C(=O)N(C)Cc2c[nH]c3ccc(C)cc23)C1 (stereo unspecified)	-13.2
CC(=O)Nc1ccc2nc(-c3nccn3CCCN(C)C)ccc2c1	-6.07
NC(=O)Cn1ccnc1C1CCCN(CCSc2ccccc2)C1 (stereo unspecified)	-2.65
Cn1c(Cn2ncc(N3CCCCC3)cc2=O)nc2ccccc21	6.01
COc1ccc(CN2CCC3(CC2)C(C(=O)O)CC(=O)N3C)cc1Cl (stereo unspecified)	-5.66
CCSCCNC(=O)c1cnc(-c2ccccc2)nc1O	-1.54
O[C@@]1(Cn2cnc(Cl)c2Cl)CCCN2CCCC[C@@H]21	-1.88
COc1cccc(Cl)c1-c1cc(CN)ccc1F	-5.3
CCN(CC)C(=O)N1CCN(Cc2cnc(C)nc2)[C@H]2CS(=O)(=O)C[C@H]21	-8.84
Cc1nn(C)c2nc(N(C)CCN(C)C3CCCC3)sc12	3.55
O=C1CC(NCc2ncc[nH]2)CN1CCc1cccc(Cl)c1 (stereo unspecified)	-0.745
Cc1c[nH]c(CN2CCCCC2CCc2cccc(O)c2)c(C)c1=O (stereo unspecified)	-14.6
CCc1noc(CN(CC)C(=O)c2ccc3ncsc3c2)n1	12.2
CNc1cc(C)nc(N2CCN(Cc3ccccc3)CC(O)C2)n1 (stereo unspecified)	-4.21
CC(C)[C@]1(O)CN(C(=O)CNC(N)=O)C[C@H]1C	5.69
Cc1nc2c(c(NCc3cnc4c(c3)CCC4)n1)CNC2	-3.57
CCCN1CCN(Cc2cn(CCC(N)=O)c3ccccc23)CC1	4.7
CC(C)c1ccc(N2CCc3onc(-c4ccc(F)c(F)c4)c3C2)nn1	0.324
Fc1cccc(Cl)c1Cn1ncnc1CSCCN1CCCC1	-0.454

Compound	cytotoxicity at 10 µM [%]
O=C(NCCN1CCOC1=O)c1ccc2sccc2c1	12.9
Cc1ccccc1N1CCCN(CC2(O)CCCNC2)CC1 (stereo unspecified)	-6.1
Cc1ccc(C)c(C(NC2CCCC2)c2cccnc2)c1 (stereo unspecified)	23.5
CN(C)C[C@@H]1CN(C(=O)c2cc(F)ccc2F)C[C@@H]1CO	7.45
Cc1[nH]c2ccc(CNC(=O)c3ccc(CN4CCCC4)o3)cc2c1C	-2.5
O=C(NCCc1ccncc1)C1CCN(Cc2ccco2)CC1	26.1
CCCc1cc(C(=O)N2CCCC2c2cccnc2)[nH]n1 (stereo unspecified)	-9.81
CCCS(=O)(=O)N1CCN(c2cc(-n3cnc(C)c3C)nc(C)n2)CC1	-8.51
Cc1nccn1C1CCCN(C(=O)c2ccc3nncn3c2)C1 (stereo unspecified)	-2.42
Cc1nc(CN(C)C2CCCN(Cc3noc(C4CC4)n3)C2)oc1C (stereo unspecified)	-2.34
Cc1nccc(C(=O)N2CCCC(c3cc(C(F)(F)F)[nH]n3)C2)n1 (stereo unspecified)	-4.59
O=C(c1nn(-c2ccccc2F)cc1O)N1CCC2(CC1)OCCO2	-3.24
Cc1noc(C)c1CN(C)C(=O)NC1CCC(O)CC1 (stereo unspecified)	-9.21
CC(C)c1noc(CCCC(=O)N2CCN(Cc3ccccn3)CC2)n1	-1.79
CCNc1cc2c(nn1)CCN(C(=O)c1cc(C)no1)C2	-14.5
CCn1ncc2c1CCCC2NCc1cccc2c1OCCCO2 (stereo unspecified)	-13.4
Cc1ccc(CNC(C)c2ccc(OCC(=O)NC3CC3)cc2)o1 (stereo unspecified)	2.07
CCOc1ccc(C(=O)N2CCCCC2Cn2nc(C)cc2C)cn1 (stereo unspecified)	6.6
Cc1nc(C)n(CC2CCCN(CCCOc3ccc(F)cc3)C2)n1 (stereo unspecified)	-3.08
O=C(c1ccc2c(c1)COC2)N1CCC(Nc2cccnn2)CC1	-13.1
O=C(NCCC1=CCCCC1)NCc1nnc2n1CCC2	-5.6
CC(C)(C)c1ncc(C(=O)NCCS(N)(=O)=O)s1	-9.58
CCc1cnc(CN(C(C)=O)C2CCN(CCc3cccs3)C2)o1 (stereo unspecified)	-6.78

Compound	cytotoxicity at 10 µM [%]
COc1ccc(C2=CCN(C(=O)C3CC(=O)N(C4CC4)C3)CC2)cc1 (stereo unspecified)	-6.66
CN1CCN(C(=O)c2ccc(=O)n(C)c2)Cc2ccccc21	-10.2
CC(C)c1ncc2c(n1)CN(Cc1nc(Cc3ccccc3)no1)CC2	-14.6
O=C(Nc1nccs1)N(CCO)Cc1ccsc1	1.4
Cc1ccc(C)c(NC(=O)N(C)Cc2cnn(C)c2)c1	-3.02
c1csc(-c2noc(CCCN3CCCC3Cn3cccn3)n2)c1 (stereo unspecified)	-7.47
COCCNC(=O)Nc1ccc(F)c(C(N)=O)c1	-6.46
Cc1cnn(CC2CCCCN2C(=O)c2cc(Cl)c[nH]2)c1 (stereo unspecified)	-5.4
c1cc(-c2nc(CN3CCn4c(nnc4C4CC4)C3)cs2)cs1	-2.22
Cc1oncc1C(=O)N[C@@H]1CN(C2CCC2)C[C@@H]2CCCO[C@@H]21	-109
COC1CCC[C@@H]2CN(Cc3csc(C)n3)C[C@H]12 (stereo partly specified)	-110
O=C(NCCc1cccs1)[C@H]1CO[C@H]2CCNC[C@H]2C1	2.11
COc1ccc(CN2CC[C@H]3[C@H]2CCN3C(=O)c2cnn(C)c2)cc1	7.9
Cn1ccnc1CN1C[C@@H]2[C@@H](C1)OCC(=O)N2CC1CCCC1	-4.48
Cc1noc(C)c1CNCC1Cn2nncc2CO1 (stereo unspecified)	-101
Cc1nc(CN2C[C@@H]3CN(C(=O)c4cccn4C)C[C@@H]3C2=O)cs1	1.88
O=C(COC1CCCC1)N1C[C@@H]2COC[C@]2(COc2cccnc2)C1	-99.4
Cn1cc(CN2C[C@@H]3COC[C@@H](C(=O)N4CCCCO4)[C@@H]3C2)cn1	-1.57
Cc1ccccc1CC(=O)N1C[C@@H]2CC[C@H]1CN(Cc1cccnc1)C2	-2.36

Source: ChEMBL document CHEMBL4513216, “Probing the Open Global Health Chemical Diversity Library for Multistage-Active Starting Points for Next-Generation Antimalarials” (ACS Infect Dis, 2020)
